From ChEMBL document CHEMBL3758168, “Hybrid triazoles: Design and synthesis as potential dual inhibitor of growth and efflux inhibition in tuberculosis” (Eur J Med Chem, 2016)
Converted amounts (≈) assume the structure as drawn.

Legend:
[1] = system: Mycobacterium tuberculosis; assay: Antibacterial activity against Mycobacterium tuberculosis H37Rv ATCC 27294T assessed as isoniazid MIC at 32 ug/ml after 7 days by microdilution checkerboard assay; format: functional; conditions: 168 h
In short: (§1)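 Two-dimensional checkerboard in H37Rv at 10^5 CFU/ml in MB7H9/OADC. Partner drug (amikacin, EtBr, isoniazid, ofloxacin or rifampin) two-fold serially diluted across columns 3-11. Test compound two-fold serially diluted down rows 2-6. Plates incubated 7 days at 37 °C, then MTT added overnight. […] Run in triplicate.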

[2] = system: Mycobacterium tuberculosis; assay: Antibacterial activity against Mycobacterium tuberculosis H37Rv ATCC 27294T assessed as ethidium bromide MIC at 4 ug/ml after 7 days by microdilution checkerboard assay; format: functional; conditions: 168 h; in short: as §1
[3] = system: Mycobacterium tuberculosis; assay: Antibacterial activity against Mycobacterium tuberculosis H37Rv ATCC 27294T assessed as isoniazid MIC at 4 ug/ml after 7 days by microdilution checkerboard; format: functional; conditions: 168 h; in short: as §1
[4] = system: Mycobacterium tuberculosis; assay: Anti-tubercular activity against Mycobacterium tuberculosis H37Rv ATCC 27294T after 7 days by mircodilution method; format: functional; conditions: 168 h
In short: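 H37Rv grown static in MB7H9 + 10% OADC at 37 °C to OD600 0.8, then diluted to about 10^5 cells/ml. Mixed 1:1 with two-fold serial dilutions in MB7H9/OADC and incubated 7 days at 37 °C. MTT added to final 2.5% and plates incubated overnight. MIC is the lowest concentration with no colour change. Run in triplicate.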

[5] = system: Mycobacterium tuberculosis; assay: Antibacterial activity against Mycobacterium tuberculosis H37Rv ATCC 27294T assessed as ethidium bromide MIC at 64 ug/ml after 7 days by microdilution checkerboard assay; format: functional; conditions: 168 h; in short: as §1
[6] = Ratio of compound IC50 to thioridazine IC50 for human MDM; format: ADME; conditions: read-out: Ratio IC50
[7] = system: Mycobacterium tuberculosis; assay: Antibacterial activity against Mycobacterium tuberculosis H37Rv ATCC 27294T assessed as rifampin MIC at 64 ug/ml after 7 days by microdilution checkerboard assay; format: functional; conditions: 168 h
In short: (§2)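 M. tuberculosis H37Rv grown in MB7H9 + 10% OADC at 37 °C to OD600 0.8; plates inoculated at 10^5 CFU/ml. Rifampicin two-fold serially diluted across columns, test compound two-fold diluted down rows (two-dimensional checkerboard). Sealed, 37 °C for seven days, then MTT added and incubated overnight. MIC read as no colour change. Triplicate.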

[8] = Cytotoxicity against human MDM assessed as cell viability after 3 days by Alamar blue dye-based fluorocytometric analysis relative to control; conditions: 72 h
[9] = system: Mycobacterium tuberculosis; assay: Antibacterial activity against Mycobacterium tuberculosis H37Rv ATCC 27294T assessed as rifampin MIC at 32 ug/ml after 7 days by microdilution checkerboard assay; format: functional; conditions: 168 h; in short: as §2
[10] = system: Mycobacterium tuberculosis; assay: Antibacterial activity against Mycobacterium tuberculosis H37Rv ATCC 27294T assessed as isoniazid MIC at 8 ug/ml after 7 days by microdilution checkerboard assay; format: functional; conditions: 168 h; in short: as §1
[11] = system: Mycobacterium tuberculosis; assay: Antibacterial activity against Mycobacterium tuberculosis H37Rv ATCC 27294T assessed as isoniazid MIC at 2 ug/ml after 7 days by microdilution checkerboard assay; format: functional; conditions: 168 h; in short: as §1
[12] = system: Mycobacterium tuberculosis; assay: Antibacterial activity against Mycobacterium tuberculosis H37Rv ATCC 27294T assessed as rifampin MIC at 16 ug/ml after 7 days by microdilution checkerboard assay; format: functional; conditions: 168 h; in short: as §2
[13] = system: Mycobacterium tuberculosis; assay: Antibacterial activity against Mycobacterium tuberculosis H37Rv ATCC 27294T assessed as isoniazid MIC at 128 ug/ml after 7 days by microdilution checkerboard assay; format: functional; conditions: 168 h; in short: as §1
[14] = system: Mycobacterium tuberculosis; assay: Antibacterial activity against Mycobacterium tuberculosis H37Rv ATCC 27294T assessed as isoniazid MIC at 16 ug/ml after 7 days by microdilution checkerboard assay; format: functional; conditions: 168 h; in short: as §1

## CCCSc1nnc(COc2ccccc2C2=NOC(c3ccc(Cl)cc3Cl)C2)n1NC(=O)CCl (centres undefined)
[1]
  MIC: 0.1 mg/L
[2]
  MIC: 12.5 mg/L
[3]
  MIC: 0.1 mg/L
[4]
  MIC: 64 mg/L (≈ 115 µM)
[5]
  MIC: 6.25 mg/L
[6]
  selectivity ratio: 3
[7]
  MIC: 0.25 mg/L
[8]
  IC50: 28.7 mg/L (≈ 51.7 µM)
[9]
  MIC: 0.5 mg/L
[10]
  MIC: 0.1 mg/L
[11]
  MIC: 0.1 mg/L
[12]
  MIC: 0.5 mg/L
[13]
  MIC: 0.00156 mg/L
[14]
  MIC: 0.1 mg/L
